Values after ≈ are worked out from the molar mass of the structure shown. Active and inactive are the calls of the source. No cut-off for these calls is given here.
Key:
A498 = assay: Cytotoxicity against human A498 cells assessed as growth inhibition at 10 uM after 48 hrs by sulphorhodamine B assay; format: functional; conditions: A498, 48 h, read-out: GI
In short: (§1)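 NCI-60 one-dose screen per the NCI Drug Evaluation Branch protocol. Cells given a single 10 µM concentration with 48 h continuous exposure. Growth estimated by sulphorhodamine B protein assay. Result expressed as percentage growth inhibition relative to untreated growth.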

LOX IMVI = assay: Cytotoxicity against human LOXIMVI cells assessed as growth inhibition at 10 uM after 48 hrs by sulphorhodamine B assay; format: functional; conditions: read-out: GI; in short: as §1
UO-31 = assay: Cytotoxicity against human UO31 cells assessed as growth inhibition at 10 uM after 48 hrs by sulphorhodamine B assay; format: functional; conditions: UO-31, 48 h, read-out: GI; in short: as §1
HOP-92 = assay: Cytotoxicity against human HOP92 cells assessed as growth inhibition at 10 uM after 48 hrs by sulphorhodamine B assay; format: functional; conditions: HOP-92, 48 h, read-out: GI; in short: as §1
HCT-15 = assay: Cytotoxicity against human HCT15 cells assessed as growth inhibition at 10 uM after 48 hrs by sulphorhodamine B assay; format: functional; conditions: HCT-15, 48 h, read-out: GI; in short: as §1
RPMI-8226 = assay: Cytotoxicity against human RPMI8226 cells assessed as growth inhibition at 10 uM after 48 hrs by sulphorhodamine B assay; format: functional; conditions: RPMI-8226, 48 h, read-out: GI; in short: as §1
NCI/ADR-RES = assay: Cytotoxicity against human NCI/ADR-RES cells assessed as growth inhibition at 10 uM after 48 hrs by sulphorhodamine B assay; format: functional; conditions: read-out: GI; in short: as §1
A549 = assay: Cytotoxicity against human A549 cells assessed as growth inhibition at 10 uM after 48 hrs by sulphorhodamine B assay; format: functional; conditions: A549, 48 h, read-out: GI; in short: as §1
HL-60(TB) = assay: Cytotoxicity against human HL-60(TB) cells assessed as growth inhibition at 10 uM after 48 hrs by sulphorhodamine B assay; format: functional; conditions: HL-60, 48 h, read-out: GI
In short: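 NCI-60 one-dose primary screen run to the Drug Evaluation Branch protocol. Cells are exposed to a single 10 µM concentration for 48 h continuously, and growth is read by SRB protein assay. Data are reported as percent growth of treated cells, expressed as % growth inhibition.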

SK-OV-3 = assay: Cytotoxicity against human SKOV3 cells assessed as growth inhibition at 10 uM after 48 hrs by sulphorhodamine B assay; format: functional; conditions: SK-OV-3, 48 h, read-out: GI; in short: as §1
[1] = Displacement of methyl green from DNA (unknown origin) after 24 hrs
In short: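 DNA-methyl green complex was stirred in 0.05 M Tris-HCl pH 7.5 with 7.5 mmol MgSO4 at 37 °C for 24 h. Compound was dried down from EtOH in tubes and the DNA-methyl green solution added. A630 was read initially and after 24 h dark incubation at room temperature, corrected and normalized to untreated complex. IC50 is the concentration giving a 50% absorbance decrease; mean ± SD, n = 6.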

UACC-62 = assay: Cytotoxicity against human UACC62 cells assessed as growth inhibition at 10 uM after 48 hrs by sulphorhodamine B assay; format: functional; conditions: UACC-62, 48 h, read-out: GI; in short: as §1
DU-145 = assay: Cytotoxicity against human DU145 cells assessed as growth inhibition at 10 uM after 48 hrs by sulphorhodamine B assay; format: functional; conditions: DU-145, 48 h, read-out: GI; in short: as §1
ACHN = assay: Cytotoxicity against human ACHN cells assessed as growth inhibition at 10 uM after 48 hrs by sulphorhodamine B assay; format: functional; conditions: read-out: GI; in short: as §1
M14 = assay: Cytotoxicity against human M14 cells assessed as growth inhibition at 10 uM after 48 hrs by sulphorhodamine B assay; format: functional; conditions: M14, 48 h, read-out: GI; in short: as §1
SR = assay: Cytotoxicity against human SR cells assessed as growth inhibition at 10 uM after 48 hrs by sulphorhodamine B assay; format: functional; conditions: read-out: GI; in short: as §1
Hs-578T = assay: Cytotoxicity against human Hs578T cells assessed as growth inhibition at 10 uM after 48 hrs by sulphorhodamine B assay; format: functional; conditions: read-out: GI; in short: as §1
OVCAR-4 = assay: Cytotoxicity against human OVCAR4 cells assessed as growth inhibition at 10 uM after 48 hrs by sulphorhodamine B assay; format: functional; conditions: OVCAR-4, 48 h, read-out: GI; in short: as §1
MDA-MB-468 = assay: Cytotoxicity against human MDA-MB-468 cells assessed as growth inhibition at 10 uM after 48 hrs by sulphorhodamine B assay; format: functional; conditions: MDA-MB-468, 48 h, read-out: GI; in short: as §1
U-251 = assay: Cytotoxicity against human U251 cells assessed as growth inhibition at 10 uM after 48 hrs by sulphorhodamine B assay; format: functional; conditions: U-251, 48 h, read-out: GI; in short: as §1
SK-MEL-5 = assay: Cytotoxicity against human SK-MEL-5 cells assessed as growth inhibition at 10 uM after 48 hrs by sulphorhodamine B assay; format: functional; conditions: SK-MEL-5, 48 h, read-out: GI; in short: as §1
MCF7 = assay: Cytotoxicity against human MCF7 cells assessed as growth inhibition at 10 uM after 48 hrs by sulphorhodamine B assay; format: functional; conditions: MCF7, 48 h, read-out: GI; in short: as §1
RXF 393 = assay: Cytotoxicity against human RXF393 cells assessed as growth inhibition at 10 uM after 48 hrs by sulphorhodamine B assay; format: functional; conditions: RXF 393, 48 h, read-out: GI; in short: as §1
IGROV-1 = assay: Cytotoxicity against human IGROV1 cells assessed as growth inhibition at 10 uM after 48 hrs by sulphorhodamine B assay; format: functional; conditions: IGROV-1, 48 h, read-out: GI; in short: as §1
SF-268 = assay: Cytotoxicity against human SF268 cells assessed as growth inhibition at 10 uM after 48 hrs by sulphorhodamine B assay; format: functional; conditions: SF-268, 48 h, read-out: GI; in short: as §1
MDA-MB-435 = assay: Cytotoxicity against human MDA-MB-435 cells assessed as growth inhibition at 10 uM after 48 hrs by sulphorhodamine B assay; format: functional; conditions: MDA-MB-435, 48 h, read-out: GI; in short: as §1
SK-MEL-2 = assay: Cytotoxicity against human SK-MEL-2 cells assessed as growth inhibition at 10 uM after 48 hrs by sulphorhodamine B assay; format: functional; conditions: SK-MEL-2, 48 h, read-out: GI; in short: as §1
SNB-75 = assay: Cytotoxicity against human SNB75 cells assessed as growth inhibition at 10 uM after 48 hrs by sulphorhodamine B assay; format: functional; conditions: SNB-75, 48 h, read-out: GI; in short: as §1
NCI-H522 = assay: Cytotoxicity against human NCI-H522 cells assessed as growth inhibition at 10 uM after 48 hrs by sulphorhodamine B assay; format: functional; conditions: NCI-H522, 48 h, read-out: GI; in short: as §1
[2] = Binding affinity to DNA (unknown origin) at 5 mg/mL by RP-TLC plate analysis
In short: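 Reversed-phase C18 TLC plates pre-developed in methanol/water 8:2. Compound spotted at origin (5 mg/mL in methanol), then DNA (1 mg/mL in water/methanol 8:2) applied at the same spot. Plates developed in the same eluent; DNA located by anisaldehyde spray (blue). Ethidium bromide as positive control.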

OVCAR-5 = assay: Cytotoxicity against human OVCAR5 cells assessed as growth inhibition at 10 uM after 48 hrs by sulphorhodamine B assay; format: functional; conditions: OVCAR-5, 48 h, read-out: GI; in short: as §1
CAKI-1 = assay: Cytotoxicity against human Caki1 cells assessed as growth inhibition at 10 uM after 48 hrs by sulphorhodamine B assay; format: functional; conditions: CAKI-1, 48 h, read-out: GI; in short: as §1

SMILES	inhibition of growth at 10 µM (A498) [%]	inhibition of growth at 10 µM (LOX IMVI) [%]	inhibition of growth at 10 µM (UO-31) [%]	inhibition of growth at 10 µM (HOP-92) [%]	inhibition of growth at 10 µM (HCT-15) [%]	inhibition of growth at 10 µM (RPMI-8226) [%]	inhibition of growth at 10 µM (NCI/ADR-RES) [%]	inhibition of growth at 10 µM (A549) [%]	inhibition of growth at 10 µM (HL-60(TB)) [%]	inhibition of growth at 10 µM (SK-OV-3) [%]	IC50 [1] [µg/mL]	inhibition of growth at 10 µM (UACC-62) [%]	inhibition of growth at 10 µM (DU-145) [%]	inhibition of growth at 10 µM (ACHN) [%]	inhibition of growth at 10 µM (M14) [%]	inhibition of growth at 10 µM (SR) [%]	inhibition of growth at 10 µM (Hs-578T) [%]	inhibition of growth at 10 µM (OVCAR-4) [%]	inhibition of growth at 10 µM (MDA-MB-468) [%]	inhibition of growth at 10 µM (U-251) [%]	also measured
CCSc1nc(N)c2c(-c3ccc(Cl)cc3)c3c(nc2n1)C(C)CCC3 (centres undefined)	21.7	< 10	59	35.2	18.8	33.8	12.8	18.1	< 10	15.2	0.127 (≈ 0.33 µM)	21.8	< 10	30.8	< 10	37.9	14.2	26.8	30.8	13.6	inhibition of growth at 10 µM (SK-MEL-5): < 10%; inhibition of growth at 10 µM (MCF7): < 10%; inhibition of growth at 10 µM (RXF 393): 26.6%; inhibition of growth at 10 µM (IGROV-1): 39%; inhibition of growth at 10 µM (SF-268): < 10%; inhibition of growth at 10 µM (MDA-MB-435): 14.5%; inhibition of growth at 10 µM (SK-MEL-2): < 10%; inhibition of growth at 10 µM (SNB-75): 33%; inhibition of growth at 10 µM (NCI-H522): 21.9%; Activity [2]: Active; inhibition of growth at 10 µM (OVCAR-5): 12.3%; inhibition of growth at 10 µM (CAKI-1): < 10%
CC1CCCc2c1nc1nc(SCC(=O)c3ccccc3)nc(N)c1c2-c1ccc(Cl)cc1 (centres undefined)	21.2	14.6	63	90	71.5	69.2	12.8	17.6	22	< 10	0.061 (≈ 0.128 µM)	70.8	17	29.3	35	< 10	38.2	20	22.9	21.5	inhibition of growth at 10 µM (SK-MEL-5): 67%; inhibition of growth at 10 µM (MCF7): 30%; inhibition of growth at 10 µM (RXF 393): 62.2%; inhibition of growth at 10 µM (IGROV-1): < 10%; inhibition of growth at 10 µM (SF-268): 23.7%; inhibition of growth at 10 µM (MDA-MB-435): 13%; inhibition of growth at 10 µM (SK-MEL-2): 14.5%; inhibition of growth at 10 µM (SNB-75): < 10%; inhibition of growth at 10 µM (NCI-H522): 17.5%; Activity [2]: Active; inhibition of growth at 10 µM (OVCAR-5): 10%; inhibition of growth at 10 µM (CAKI-1): 11.8%
